Screening data (PubChem)
A selection: hits, their analogues and other compounds. The true share with any hit is near 4.1%.
KCC2 mod: modulates chloride dependent transport by human KCC2. Q9H2X9. KCC2 cells, thallium flux FluoZin-2 fluorescence. B-score of Tl+ flux slope (higher = more flux/activation; lower = inhibition) at 10 µM. 190,000 compounds, 2.2% hits;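 active means thallium flux slope and its plate-corrected score both differing from the plate sample mean at a set confidence after two filtering rounds, in either direction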;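 further: slope of fluorescence scaled to starting intensity during 10 to 20 s after thallium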
KCNK9 inh: inhibitors of human KCNK9 two-pore domain potassium channel. Q9NPC2. HEK293 KCNK9, FluxOR thallium flux fluorescence; hits give low values. B-score at 10 µM. 310,000 compounds, 1.2% hits. AID 488922;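 active means ratio B-score over 3 SD below the library mean, with starting fluorescence within 5 SD of its mean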;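 further: negative B-score means less thallium flux so channel inhibition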
KCNQ1 inh: blocks the human KCNQ1 potassium channel. P51787. B-score at 10 µM. CHO-K1 KCNQ1, FluxOR thallium flux fluorescence; hits give high values. 310,000 compounds, 1.3% hits;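 active means compounds whose thallium flux B-score, printed positive for inhibition, exceeds three library SD while starting fluorescence stays within three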;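 further: channel opened by potassium depolarization with thallium stimulus after 20 min compound exposure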
KCNQ1 pot: potentiators or activators of human KCNQ1 potassium channel; CHO-K1 KCNQ1, thallium flux FluxOR fluorescence; hits give high values; 310,000 compounds, 0.35% hits; B-score at 10 µM;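 active means fluorescence ratio B-score, a plate-corrected score, at least three library SD, with initial intensity B-score within 5 SD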
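assay system = CHO-K1 cells stably expressing KCNQ1 | medium = assay buffer, equal DMSO in all wells | timing = 37 °C overnight plating, 90-min dark dye load, 20-min compound pretreatment | measured by = kinetic FluxOR thallium fluorescence, 10-s 1-Hz baseline, 110-s post-stimulus read | measure = fluorescence change relative to baseline, converted to B score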
hERG rescue: compounds protecting human hERG from proarrhythmic drug block; CHO-hERG, FluxOR thallium flux, dofetilide IC70 present; 310,000 compounds, 0.51% hits; activation (rescue from dofetilide block), less the hit threshold, % at 10 µM; Q12809; AID 1511;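 active means activation above the mean of controls blocked by dofetilide plus 5 SD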;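 further: thallium influx through hERG after potassium depolarization seen as dye fluorescence rise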
KCNK3 block: human KCNK3 channel inhibition, primary screen. O14649. CHO-KCNK3 thallium flux, FluxOR fluorescence; hits give low values. B-score at 10 µM. 340,000 compounds, 0.84% hits;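 active means B-score under library mean minus 4 SD, starting fluorescence ratio at most library mean plus 5 SD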;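 further: more negative B-score means stronger inhibition of thallium flux through KCNK3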
Target sequence (O14649 whole entry, looked up): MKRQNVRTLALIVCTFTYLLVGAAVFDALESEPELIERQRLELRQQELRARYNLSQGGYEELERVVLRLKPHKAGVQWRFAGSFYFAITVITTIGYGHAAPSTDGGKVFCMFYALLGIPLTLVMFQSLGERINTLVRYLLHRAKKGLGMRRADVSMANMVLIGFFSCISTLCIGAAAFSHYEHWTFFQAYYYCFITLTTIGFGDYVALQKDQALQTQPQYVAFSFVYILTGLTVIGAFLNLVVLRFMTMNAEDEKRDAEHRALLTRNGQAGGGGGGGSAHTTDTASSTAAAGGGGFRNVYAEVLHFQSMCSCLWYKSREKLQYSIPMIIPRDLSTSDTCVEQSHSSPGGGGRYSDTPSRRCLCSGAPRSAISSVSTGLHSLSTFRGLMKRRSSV
KCNK9 inh conf: confirmation of human KCNK9 potassium channel inhibitors | inhibition, % at 10 µM | shares compounds with KCNK9 inh | 4,900 compounds, 43% hits | HEK293 KCNK9 cells, FluxOR thallium flux fluorescence;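 active means thallium signal inhibited by more than 5 SD of the compound-free buffer control wells, on both duplicate plates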;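 further: 0% = assay buffer control wells without compound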
Kir2-1 spec: selectivity of KCNK9 modulators against mouse Kir2.1; shares compounds with KCNK9 inh; Kir2.1 cells, FluxOR thallium flux fluorescence; 4,900 compounds, 4% hits; inhibition, % at 10 µM;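 active means thallium signal drop more than 5 SD beyond the mean of the no-compound control wells, seen in both duplicate plates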;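 further: signal is fluorescence rise after thallium addition divided by baseline fluorescence; plate controls were assay buffer only for no effect and full block by chlorpromazine control for full effect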
KCNK9 uninduced: non-induced cell nonspecific activity of KCNK9 modulators | shares compounds with KCNK9 inh | non-induced KCNK9-HEK293, FluxOR thallium flux | inhibition, % at 10 µM | 4,900 compounds, 40% hits;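 active means thallium signal drop beyond 5 SD of the untreated control mean, on both duplicate plates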;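 further: plate controls were buffer only IC0 wells for no effect and SID17386958 at its maximal inhibitory level for full effect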
The depositor's hits bear a star; i = inactive; nt = no result shown.

SMILES	KCC2 mod	KCNK9 inh	KCNQ1 inh	KCNQ1 pot	hERG rescue	KCNK3 block	KCNK9 inh conf	Kir2-1 spec	KCNK9 uninduced
COc1ccc(CN2C(=O)C(C)Nc3ncnc(N4CCN(c5ccccc5)CC4)c32)cc1 (stereo not drawn)	nt	nt	nt	nt	nt	i	nt	nt	nt
CCNCC(=O)N1c2ccccc2CCc2ccc(NC(C)=O)cc21	0.559	i	i	i	-2.3	i	nt	nt	nt
CC1CCCCC1NC(=O)CCCn1c(=S)[nH]c2ccccc2c1=O (stereo not drawn)	0.469	i	i	i	3.7	i	nt	nt	nt
CCOc1cc(C)c(C(C)C)cc1S(=O)(=O)n1cnc(C)c1	-0.0178	i	i	i	-5.6	i	i	i	i
CN(C)c1ccc(/C=N/NC(=O)CCCO)cc1	0.285	i	i	i	-7.0	i	nt	nt	nt
Cc1ccc(C2CC2C(=O)NNC(=S)Nc2ccc(Cl)cc2)cc1 (stereo not drawn)	-0.573	i	10*	i	-15.7	i	i	i	i
CC(C)Oc1cccc(C(=O)C2CCCN(C(=O)c3ccsc3)C2)c1 (stereo not drawn)	-0.585	i	i	i	-10.7	i	i	i	i
CC(C)Cn1c2c(c(O)c(C(=O)Nc3ncccc3O)c1=O)CCCC2	-1.84	-9.71*	i	i	-10.1	i	55.0%*	i	40.0%*
CC(C)CCn1c(=O)c2ccccc2n2c(CN(C)Cc3ccccc3)nnc12	nt	i	i	i	-11.3	i	i	i	i
COc1ccc(-c2nc(-c3ccccc3)c(-c3cc([N+](=O)[O-])ccc3C)[nH]2)cc1OC	4.38	-12.2*	14*	i	-7.3	i	54.5%*	i	33.0%*
CCN(C(=O)CN1CC(C)OC(C)C1)c1c(N)n(Cc2ccccc2)c(=O)[nH]c1=O (stereo not drawn)	-0.823	i	i	i	-6.0	i	nt	nt	nt
Cc1cc2ccc3ccccc3c2cc1CN(C)C	0.102	i	i	i	-2.5	i	i	66.0%*	i
Cn1cc(/C=C(\NC(=O)c2ccccc2)C(=O)NCCCN2CCOCC2)c2ccccc21	nt	i	i	i	-10.4	i	nt	nt	nt
CS(=O)(=O)N1N=C(c2ccco2)CC1c1ccccc1 (stereo not drawn)	0.251	i	i	i	0.2	i	nt	nt	nt
Cc1cc(Nc2ccc(F)cc2Cl)n2ncnc2n1	0.145	i	i	i	-4.5	i	nt	nt	nt
O=C(NCc1ccco1)c1cccc(NS(=O)(=O)c2cccc(F)c2)c1	0.131	i	i	i	-6.3	i	nt	nt	nt
Cc1cccc(C(=O)N2CCCC(Nc3ccc(C)c(C)c3)C2)n1 (stereo not drawn)	nt	i	i	i	-5.8	i	i	i	i
Cc1occc1C(=O)N/N=C/c1cnn(C)c1C	0.0155	i	i	i	-7.7	i	nt	nt	nt
c1ccc(C(c2ccccc2)N2CCN(Cc3nnnn3C3CCCC3)CC2)cc1	nt	-8.98*	i	i	-11.2	i	41.0%*	i	i
Cc1ccc(SCc2c(-c3ccccc3)nn(C)c2Cl)cc1	-0.793	-8.51*	6*	i	-4.6	i	42.5%*	33.5%*	47.0%*
O=C(c1cccs1)C1CCCN(Cc2nc(Cc3ccccc3F)no2)C1 (stereo not drawn)	-1.92	i	i	i	-9.7	i	i	i	i
Cc1ccnc(NC(=O)CNC(=O)c2cccs2)c1	nt	i	i	i	-14.1	i	nt	nt	nt
CN(C)c1cc[nH]c(=O)c1C#N	-0.587	i	i	i	-5.7	i	nt	nt	nt
Cc1ccc2c(c1)N(CCCC(=O)NCCC1=CCCCC1)C(=O)CO2	-0.226	i	i	i	-6.6	i	i	i	i
CCC1Nc2ncnc(N3CCOCC3)c2N(Cc2ccc(Br)cc2)C1=O (stereo not drawn)	nt	nt	nt	nt	nt	i	nt	nt	nt
SMILES	KCC2 mod	KCNK9 inh	KCNQ1 inh	KCNQ1 pot	hERG rescue	KCNK3 block	KCNK9 inh conf	Kir2-1 spec	KCNK9 uninduced
O=C(/C=C/c1ccccc1)NC(NC(=S)Nc1ccc(Cl)cc1Cl)C(Cl)(Cl)Cl (stereo not drawn)	-0.541	i	i	i	-12.8	i	i	i	i
Cc1ccc(C(C)NC(=O)c2ccncc2)cc1C (stereo not drawn)	nt	i	i	i	-11.1	i	nt	nt	nt
COc1ccc(Nc2nc(-c3cccs3)cs2)c(OC)c1	nt	i	i	i	-14.3	i	nt	nt	nt
CCCc1nc(SCC(=O)N2CCCc3ccccc32)c2c(=O)n(C)c(=O)n(C)c2n1	-1.06	i	i	i	-25.6	i	i	i	i
COc1cc(C)c(NC(=O)C(=S)NCc2ccccc2)cc1C	0.0263	i	i	i	3.0	i	i	i	27.0%*
O=C(CSc1nnc2ccccn12)NC(=O)Cc1ccccc1	-0.118	i	i	i	-18.3	i	nt	nt	nt
CC(C)CCn1nc(C(=O)Nc2nc3c(s2)CCCC3)c2ccccc2c1=O	1.52	-17.2*	i	i	-9.2	i	75.5%*	i	i
O=C(NC(=S)NC1CCCCC1)c1ccccc1	nt	i	i	i	-6.0	i	nt	nt	nt
Cc1cccc(C(=O)N2CCCC(Nc3ccc(F)c(F)c3)C2)n1 (stereo not drawn)	nt	i	i	i	-12.8	i	nt	nt	nt
CC[C@]12c3[nH]c4cc(-c5ccco5)ccc4c3CCN1C(=O)[C@@H](CC(=O)NCCCN(C)C)C[C@@H]2C(=O)N1CCN(C(=O)C2CC2)CC1	nt	nt	nt	nt	nt	i	nt	nt	nt
CC1=NCCN1S(=O)(=O)c1c(C(C)C)cc(C(C)C)cc1C(C)C	0.458	-8.32*	i	i	-9.8	i	i	i	i
Cc1ccc(CNc2nc(-c3cccs3)nc3ccccc23)cc1	1.52	-8.84*	i	i	-17.5	i	35.5%*	i	30.0%*
O=C(Nc1nc(-c2ccccc2)cs1)C1COc2ccccc2O1 (stereo not drawn)	0.169	i	i	i	-7.3	i	nt	nt	nt
CC(C(=O)Nc1ccc(O)cc1)c1cccc(C(=O)c2ccccc2)c1 (stereo not drawn)	-1.39	i	i	i	-11.2	i	nt	nt	nt
